Source: ChEMBL document CHEMBL1250448, “Inhibitor hijacking of Akt activation” (Nat Chem Biol, 2009)

Tests used:
[1] = biological target: Serine/threonine-protein kinase PAK 3 (Homo sapiens) (UniProt O75914); assay: Inhibition of PAK3 at 1 uM in presence of 10 uM ATP by Select Screen kinase assay relative to untreated control
[2] = biological target: Protein kinase C eta type (Homo sapiens) (UniProt P24723); assay: Inhibition of PRKCH at 1 uM in presence of 10 uM ATP by Select Screen kinase assay relative to untreated control
[3] = biological target: Proto-oncogene tyrosine-protein kinase receptor Ret (Homo sapiens) (UniProt P07949); assay: Inhibition of RET at 1 uM in presence of 100 uM ATP by Select Screen kinase assay relative to untreated control
Outline: (§1)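 Profiling panel of 220 purified kinases (SelectScreen), each compound tested at 1 μM. Read-out is percent inhibition of kinase activity.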

[4] = test system: Tyrosine-protein kinase ABL1 (Homo sapiens), P00519 [E255K]; assay: Inhibition of ABL1 E255K mutant at 1 uM in presence of 10 uM ATP by Select Screen kinase assay relative to untreated control
Outline: (§2)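 Single-point screen at 1 μM against a panel of 220 purified kinases, run by Invitrogen staff as a SelectScreen profiling service. Read-out is percent inhibition of kinase activity.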

[5] = test system: Tyrosine-protein kinase ABL1 (Homo sapiens), P00519 [T315I]; assay: Inhibition of ABL1 T315I mutant at 1 uM in presence of 10 uM ATP by Select Screen kinase assay relative to untreated control; outline: as §2
[6] = biological target: Tyrosine-protein kinase ABL2 (Homo sapiens) (UniProt P42684); assay: Inhibition of ABL2 at 1 uM in presence of 10 uM ATP by Select Screen kinase assay relative to untreated control; outline: as §2
Sequence of Tyrosine-protein kinase ABL2 (Homo sapiens) (P42684 whole entry): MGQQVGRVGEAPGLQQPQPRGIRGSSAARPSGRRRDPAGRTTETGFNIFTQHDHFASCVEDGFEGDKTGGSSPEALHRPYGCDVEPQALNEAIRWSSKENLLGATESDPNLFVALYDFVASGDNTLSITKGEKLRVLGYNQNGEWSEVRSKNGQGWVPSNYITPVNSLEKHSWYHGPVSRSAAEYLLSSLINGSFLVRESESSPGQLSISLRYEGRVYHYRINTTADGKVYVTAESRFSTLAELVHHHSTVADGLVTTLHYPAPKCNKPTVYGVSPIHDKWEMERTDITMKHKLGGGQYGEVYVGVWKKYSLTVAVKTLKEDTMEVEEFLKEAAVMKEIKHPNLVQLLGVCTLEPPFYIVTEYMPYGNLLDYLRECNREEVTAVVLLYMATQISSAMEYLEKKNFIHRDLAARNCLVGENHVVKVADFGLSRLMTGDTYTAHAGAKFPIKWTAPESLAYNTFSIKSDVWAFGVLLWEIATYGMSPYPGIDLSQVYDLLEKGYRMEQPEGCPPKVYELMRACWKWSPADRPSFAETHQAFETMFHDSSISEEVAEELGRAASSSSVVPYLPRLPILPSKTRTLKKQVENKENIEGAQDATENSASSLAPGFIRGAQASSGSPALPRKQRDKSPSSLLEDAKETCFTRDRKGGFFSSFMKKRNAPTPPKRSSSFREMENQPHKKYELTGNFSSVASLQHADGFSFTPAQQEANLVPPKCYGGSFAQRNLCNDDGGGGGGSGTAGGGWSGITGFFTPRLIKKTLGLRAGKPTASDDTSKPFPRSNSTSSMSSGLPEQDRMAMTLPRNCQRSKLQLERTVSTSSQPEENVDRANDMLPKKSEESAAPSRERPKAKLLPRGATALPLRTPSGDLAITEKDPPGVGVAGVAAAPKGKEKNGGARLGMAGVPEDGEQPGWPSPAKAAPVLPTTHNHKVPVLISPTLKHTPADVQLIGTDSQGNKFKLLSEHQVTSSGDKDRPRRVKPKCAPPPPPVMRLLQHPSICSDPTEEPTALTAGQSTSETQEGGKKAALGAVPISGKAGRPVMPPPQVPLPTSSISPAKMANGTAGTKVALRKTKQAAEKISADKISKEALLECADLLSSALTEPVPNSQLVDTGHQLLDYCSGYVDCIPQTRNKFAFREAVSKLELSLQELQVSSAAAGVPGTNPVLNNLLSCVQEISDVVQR

[7] = biological target: Calcium/calmodulin-dependent protein kinase type 1D (Homo sapiens) (UniProt Q8IU85); assay: Inhibition of CAMK1D at 1 uM in presence of 10 uM ATP by Select Screen kinase assay relative to untreated control; outline: as §2
Sequence of Calcium/calmodulin-dependent protein kinase type 1D (Homo sapiens) (Q8IU85 whole entry, looked up): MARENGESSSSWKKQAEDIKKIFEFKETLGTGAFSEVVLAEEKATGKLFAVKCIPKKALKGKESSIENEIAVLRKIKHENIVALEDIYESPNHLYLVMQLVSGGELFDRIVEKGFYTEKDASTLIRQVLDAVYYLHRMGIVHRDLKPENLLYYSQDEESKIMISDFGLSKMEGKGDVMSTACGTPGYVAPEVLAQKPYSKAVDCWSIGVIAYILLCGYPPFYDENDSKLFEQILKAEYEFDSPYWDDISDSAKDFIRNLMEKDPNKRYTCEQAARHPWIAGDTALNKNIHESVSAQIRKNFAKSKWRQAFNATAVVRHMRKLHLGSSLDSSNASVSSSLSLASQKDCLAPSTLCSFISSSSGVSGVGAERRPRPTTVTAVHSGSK

[8] = biological target: Rho-associated protein kinase 2 (Homo sapiens) (UniProt O75116); assay: Inhibition of ROCK2 at 1 uM in presence of 10 uM ATP by Select Screen kinase assay relative to untreated control; outline: as §1
[9] = biological target: Testis-specific serine/threonine-protein kinase 2 (Homo sapiens) (UniProt Q96PF2); assay: Inhibition of STK22B at 1 uM in presence of 10 uM ATP by Select Screen kinase assay relative to untreated control
Sequence of Testis-specific serine/threonine-protein kinase 2 (Homo sapiens) (Q96PF2 whole entry): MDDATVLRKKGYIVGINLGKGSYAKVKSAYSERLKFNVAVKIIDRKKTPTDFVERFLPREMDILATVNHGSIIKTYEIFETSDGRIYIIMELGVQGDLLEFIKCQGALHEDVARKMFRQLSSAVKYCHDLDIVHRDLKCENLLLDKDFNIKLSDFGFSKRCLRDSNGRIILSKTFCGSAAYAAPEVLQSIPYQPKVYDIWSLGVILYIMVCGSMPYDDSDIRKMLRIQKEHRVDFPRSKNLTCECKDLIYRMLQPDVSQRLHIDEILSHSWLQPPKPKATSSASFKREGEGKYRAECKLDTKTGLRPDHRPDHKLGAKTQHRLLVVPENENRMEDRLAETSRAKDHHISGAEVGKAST
Outline: (§3)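 Commercial SelectScreen profiling panel of 220 purified kinases. Each kinase was tested at a single inhibitor concentration of 1 μM, and activity was expressed as percent inhibition.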

[10] = biological target: Serine/threonine-protein kinase 3 (Homo sapiens) (UniProt Q13188); assay: Inhibition of STK3 at 1 uM in presence of 10 uM ATP by Select Screen kinase assay relative to untreated control
[11] = biological target: Aurora kinase A (Homo sapiens) (UniProt O14965); assay: Inhibition of STK6 at 1 uM in presence of 10 uM ATP by Select Screen kinase assay relative to untreated control; outline: as §3
[12] = biological target: Calcium/calmodulin-dependent protein kinase type II subunit delta (Homo sapiens) (UniProt Q13557); assay: Inhibition of CAMK2D at 1 uM in presence of 10 uM ATP by Select Screen kinase assay relative to untreated control; outline: as §2
[13] = biological target: Serine/threonine-protein kinase MRCK alpha (Homo sapiens) (UniProt Q5VT25); assay: Inhibition of CDC42 binding protein alpha at 1 uM in presence of 10 uM ATP by Select Screen kinase assay relative to untreated control; outline: as §2
[14] = biological target: Serine/threonine-protein kinase MRCK beta (Homo sapiens) (UniProt Q9Y5S2); assay: Inhibition of CDC42 binding protein beta at 1 uM in presence of 10 uM ATP by Select Screen kinase assay relative to untreated control; outline: as §2
[15] = biological target: Serine/threonine-protein kinase Chk1 (Homo sapiens) (UniProt O14757); assay: Inhibition of CHEK1 at 1 uM in presence of 10 uM ATP by Select Screen kinase assay relative to untreated control; outline: as §2
[16] = biological target: Dual specificity protein kinase CLK3 (Homo sapiens) (UniProt P49761); assay: Inhibition of CLK3 at 1 uM in presence of 100 uM ATP by Select Screen kinase assay relative to untreated control
Outline: (§4)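 Part of a 220-kinase panel of purified kinases, each tested with compound at 1 μM. Percent inhibition was measured in the Invitrogen SelectScreen profiling assay.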

[17] = biological target: Death-associated protein kinase 3 (Homo sapiens) (UniProt O43293); assay: Inhibition of DAPK3 at 1 uM in presence of 10 uM ATP by Select Screen kinase assay relative to untreated control; outline: as §4
[18] = biological target: Dual specificity tyrosine-phosphorylation-regulated kinase 4 (Homo sapiens) (UniProt Q9NR20); assay: Inhibition of DYRK4 at 1 uM in presence of 10 uM ATP by Select Screen kinase assay relative to untreated control; outline: as §1
Sequence of Dual specificity tyrosine-phosphorylation-regulated kinase 4 (Homo sapiens) (Q9NR20 whole entry): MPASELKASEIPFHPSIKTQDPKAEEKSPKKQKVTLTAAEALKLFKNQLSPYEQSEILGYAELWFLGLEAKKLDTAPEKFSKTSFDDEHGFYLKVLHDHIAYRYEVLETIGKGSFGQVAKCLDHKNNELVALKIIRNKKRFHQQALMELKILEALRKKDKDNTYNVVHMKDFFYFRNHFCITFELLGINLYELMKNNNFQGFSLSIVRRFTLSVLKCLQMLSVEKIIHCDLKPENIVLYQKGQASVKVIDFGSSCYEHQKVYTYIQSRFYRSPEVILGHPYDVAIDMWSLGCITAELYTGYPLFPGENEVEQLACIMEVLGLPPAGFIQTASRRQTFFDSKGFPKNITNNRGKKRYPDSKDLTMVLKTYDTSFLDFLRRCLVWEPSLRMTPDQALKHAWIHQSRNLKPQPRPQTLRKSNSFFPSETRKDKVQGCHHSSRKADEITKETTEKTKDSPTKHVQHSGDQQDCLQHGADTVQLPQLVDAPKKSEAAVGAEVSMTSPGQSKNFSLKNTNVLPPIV

[19] = biological target: Tyrosine-protein kinase FRK (Homo sapiens) (UniProt P42685); assay: Inhibition of FRK at 1 uM in presence of 10 uM ATP by Select Screen kinase assay relative to untreated control; outline: as §4
Sequence of Tyrosine-protein kinase FRK (Homo sapiens) (P42685 whole entry): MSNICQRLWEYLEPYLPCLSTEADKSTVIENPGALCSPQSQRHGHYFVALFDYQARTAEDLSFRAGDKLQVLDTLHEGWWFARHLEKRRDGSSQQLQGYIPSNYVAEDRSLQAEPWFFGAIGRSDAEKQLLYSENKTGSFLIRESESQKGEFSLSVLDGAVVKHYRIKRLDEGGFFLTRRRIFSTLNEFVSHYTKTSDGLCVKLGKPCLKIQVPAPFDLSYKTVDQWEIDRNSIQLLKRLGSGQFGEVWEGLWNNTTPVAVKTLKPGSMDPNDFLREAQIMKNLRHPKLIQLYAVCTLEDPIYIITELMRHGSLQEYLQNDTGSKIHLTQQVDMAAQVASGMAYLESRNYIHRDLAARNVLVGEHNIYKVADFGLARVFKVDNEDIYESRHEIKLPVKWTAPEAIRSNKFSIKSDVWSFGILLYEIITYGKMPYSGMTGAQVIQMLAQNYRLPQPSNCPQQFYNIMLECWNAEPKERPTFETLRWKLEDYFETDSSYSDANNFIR

[20] = biological target: Tyrosine-protein kinase ITK/TSK (Homo sapiens) (UniProt Q08881); assay: Inhibition of ITK at 1 uM in presence of 10 uM ATP by Select Screen kinase assay relative to untreated control
Sequence of Tyrosine-protein kinase ITK/TSK (Homo sapiens) (Q08881 whole entry): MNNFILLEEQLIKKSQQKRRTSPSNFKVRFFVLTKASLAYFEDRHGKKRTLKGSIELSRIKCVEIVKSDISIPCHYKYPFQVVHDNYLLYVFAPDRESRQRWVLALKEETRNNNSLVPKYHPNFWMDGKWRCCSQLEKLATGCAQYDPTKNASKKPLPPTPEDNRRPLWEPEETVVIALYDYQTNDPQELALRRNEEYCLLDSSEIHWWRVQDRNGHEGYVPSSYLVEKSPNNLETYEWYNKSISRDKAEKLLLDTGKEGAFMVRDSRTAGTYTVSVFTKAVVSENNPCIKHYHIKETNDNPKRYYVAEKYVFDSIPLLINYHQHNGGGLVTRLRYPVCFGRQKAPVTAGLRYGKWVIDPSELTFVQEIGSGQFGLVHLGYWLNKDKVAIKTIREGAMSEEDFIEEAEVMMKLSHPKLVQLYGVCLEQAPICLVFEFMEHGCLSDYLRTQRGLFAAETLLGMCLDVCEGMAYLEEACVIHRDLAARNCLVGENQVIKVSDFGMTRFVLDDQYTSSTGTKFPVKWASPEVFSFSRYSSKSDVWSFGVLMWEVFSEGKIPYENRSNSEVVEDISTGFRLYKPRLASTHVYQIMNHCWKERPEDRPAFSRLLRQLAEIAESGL

[21] = biological target: Tyrosine-protein kinase JAK3 (Homo sapiens) (UniProt P52333); assay: Inhibition of JAK3 at 1 uM in presence of 10 uM ATP by Select Screen kinase assay relative to untreated control
Outline: (§5)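 Single-concentration profiling at 1 μM against a panel of 220 purified kinases, run as an outsourced SelectScreen kinase profiling service. Activity is expressed as percent inhibition.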

[22] = biological target: Mast/stem cell growth factor receptor Kit (Homo sapiens) (UniProt P10721); assay: Inhibition of KIT at 1 uM in presence of 100 uM ATP by Select Screen kinase assay relative to untreated control; outline: as §5
[23] = biological target: 3-phosphoinositide-dependent protein kinase 1 (Homo sapiens) (UniProt O15530); assay: Inhibition of PDK1 at 1 uM in presence of 10 uM ATP by Select Screen kinase assay relative to untreated control; outline: as §3
Sequence of 3-phosphoinositide-dependent protein kinase 1 (Homo sapiens) (O15530 whole entry): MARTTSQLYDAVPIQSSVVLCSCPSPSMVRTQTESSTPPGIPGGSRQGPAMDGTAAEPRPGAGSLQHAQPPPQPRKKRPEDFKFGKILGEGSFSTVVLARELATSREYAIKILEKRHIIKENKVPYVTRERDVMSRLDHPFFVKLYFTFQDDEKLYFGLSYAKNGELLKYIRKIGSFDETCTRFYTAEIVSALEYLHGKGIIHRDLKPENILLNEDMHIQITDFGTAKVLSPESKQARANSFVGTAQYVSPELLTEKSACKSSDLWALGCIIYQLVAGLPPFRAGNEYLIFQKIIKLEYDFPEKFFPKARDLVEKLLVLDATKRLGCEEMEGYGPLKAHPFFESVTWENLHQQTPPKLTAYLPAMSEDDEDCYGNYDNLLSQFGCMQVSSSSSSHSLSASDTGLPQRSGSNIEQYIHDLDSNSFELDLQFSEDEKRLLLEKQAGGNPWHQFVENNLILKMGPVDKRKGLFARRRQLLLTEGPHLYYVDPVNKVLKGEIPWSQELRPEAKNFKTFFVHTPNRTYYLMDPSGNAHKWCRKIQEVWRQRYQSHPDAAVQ

[24] = biological target: Serine/threonine-protein kinase pim-1 (Homo sapiens) (UniProt P11309); assay: Inhibition of PIM1 at 1 uM in presence of 10 uM ATP by Select Screen kinase assay relative to untreated control; outline: as §1
[25] = biological target: Serine/threonine-protein kinase pim-2 (Homo sapiens) (UniProt Q9P1W9); assay: Inhibition of PIM2 at 1 uM in presence of 10 uM ATP by Select Screen kinase assay relative to untreated control
Sequence of Serine/threonine-protein kinase pim-2 (Homo sapiens) (Q9P1W9 whole entry, looked up): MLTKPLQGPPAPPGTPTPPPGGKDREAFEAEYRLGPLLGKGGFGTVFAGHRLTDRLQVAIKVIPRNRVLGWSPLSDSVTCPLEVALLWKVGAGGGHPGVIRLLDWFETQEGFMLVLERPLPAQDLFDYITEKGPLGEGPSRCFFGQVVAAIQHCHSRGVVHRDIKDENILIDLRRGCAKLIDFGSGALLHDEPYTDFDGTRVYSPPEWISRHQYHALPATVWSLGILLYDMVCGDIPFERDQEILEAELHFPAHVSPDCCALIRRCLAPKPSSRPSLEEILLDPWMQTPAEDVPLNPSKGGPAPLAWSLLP

[26] = biological target: Serine/threonine-protein kinase N1 (Homo sapiens) (UniProt Q16512); assay: Inhibition of PKN1 at 1 uM in presence of 10 uM ATP by Select Screen kinase assay relative to untreated control; outline: as §1
[27] = biological target: cAMP-dependent protein kinase catalytic subunit alpha (Homo sapiens) (UniProt P17612); assay: Inhibition of PRKACA (PKA) at 1 uM in presence of 10 uM ATP by Select Screen kinase assay relative to untreated control

Sequence of Serine/threonine-protein kinase PAK 3 (Homo sapiens) (O75914 whole entry, looked up): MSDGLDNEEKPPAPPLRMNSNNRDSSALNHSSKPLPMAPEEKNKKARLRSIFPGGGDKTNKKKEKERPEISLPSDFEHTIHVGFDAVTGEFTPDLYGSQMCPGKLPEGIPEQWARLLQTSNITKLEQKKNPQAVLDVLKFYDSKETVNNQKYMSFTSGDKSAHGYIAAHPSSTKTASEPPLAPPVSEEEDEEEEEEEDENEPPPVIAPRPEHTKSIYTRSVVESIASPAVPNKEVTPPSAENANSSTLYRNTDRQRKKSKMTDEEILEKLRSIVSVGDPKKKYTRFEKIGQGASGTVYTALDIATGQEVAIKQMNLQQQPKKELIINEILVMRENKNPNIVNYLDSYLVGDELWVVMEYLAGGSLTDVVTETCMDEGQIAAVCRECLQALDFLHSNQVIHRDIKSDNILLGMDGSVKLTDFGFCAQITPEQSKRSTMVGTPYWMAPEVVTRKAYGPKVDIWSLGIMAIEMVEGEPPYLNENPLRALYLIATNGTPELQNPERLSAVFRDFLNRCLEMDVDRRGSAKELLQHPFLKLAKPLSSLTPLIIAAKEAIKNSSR

inhibition [2] [%]	inhibition [3] [%]	inhibition [4] [%]	inhibition [5] [%]	inhibition [6] [%]	inhibition [7] [%]	inhibition [8] [%]	inhibition [9] [%]	inhibition [10] [%]	inhibition [11] [%]	inhibition [12] [%]	inhibition [13] [%]	inhibition [14] [%]	inhibition [15] [%]	inhibition [16] [%]	inhibition [18] [%]	inhibition [19] [%]	inhibition [20] [%]	Compound	inhibition [1] [%]	inhibition [17] [%]	also measured
–	–	–	–	–	–	–	–	–	–	–	–	–	–	–	–	–	–	Cc1n[nH]c2ccc(-c3cncc(OC[C@@H](N)Cc4c[nH]c5ccccc45)c3)cc12	45	–	–
7	87	26	40	37	14	72	2	21	97	85	19	14	75	8	2	16	56	O=C(NCCCNc1nc(Nc2cccc(NC(=O)N3CCCC3)c2)ncc1I)c1cccs1	-2	13	inhibition [21]: 89%; inhibition [22]: 13%; inhibition [23]: 89%; inhibition [24]: 9%; inhibition [25]: 1%; inhibition [26]: 84%; inhibition [27]: 28%
8	41	5	8	4	24	2	3	9	22	11	-3	3	19	32	3	11	16	COc1ccccc1N1CCN(c2ncnc3[nH]nc(Br)c23)CC1	–	14	inhibition [21]: -1%; inhibition [22]: -7%; inhibition [23]: 12%; inhibition [24]: 20%; inhibition [25]: -1%; inhibition [26]: 18%; inhibition [27]: 48%
